Results taken from ChEMBL document CHEMBL1123921, “Quinolonecarboxylic acids. 2. Synthesis and antibacterial evaluation of 7-oxo-2,3-dihydro-7H-pyrido[1,2,3-de][1,4]benzothiazine-6-carboxylic acids” (J Med Chem, 1987).
In brackets after ≈: the same amount, converted by molar mass.

Assays:
[1] = Tissue levels determined 1 hr after peroral dose of 50 mg/kg in heart; settings: po
[2] = Peak plasma concentration at a dose of 100 mg/kg, os route in rat suspended in carboxymethyl cellulose (CMC); format: ADME, organism-based; set-up: dose 100 mg/kg; settings: po, read-out: Activity
Summary of the method: (§1)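 Fasted male Wistar rats (180–230 g) dosed orally, suspended in carboxymethyl cellulose. Plasma and urine assayed by HPLC: sample plus internal standard and citrate buffer (0.1 M, pH 6.2), extracted into CHCl₃, dried, redissolved in MeOH. Separation on C-18 with 0.1% AcOH/MeOH gradient, UV detection at 245 nm.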

[3] = tested on: Morganella morganii; assay: In vitro antibacterial activity against clinical isolates of Proteus morganii 27 (gram negative) by agar dilution assay.; format: functional
Summary of the method: (§2)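 Agar dilution on Isosensitest agar; compound incorporated by twofold serial dilution. Overnight broth cultures delivered by multipoint inoculator at 10⁵ CFU per point. Plates read after 18 h at 37 °C. MIC taken as the lowest concentration giving complete growth inhibition.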

[4] = Urinary clearance was determined in rat at 10 mg/kg intraperitoneal dosage; format: ADME, organism-based; set-up: dose 10 mg/kg, route intraperitoneal; settings: urine, ip, read-out: CL_renal (converted)
Summary of the method: (§3)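 Fasted male Wistar rats (180–230 g) given the drug ip in carboxymethyl cellulose. Plasma and urine extracted with CHCl₃ from citrate buffer pH 6.2 with internal standard. Analysis by reverse-phase C-18 HPLC, 0.1% AcOH/MeOH gradient, 245 nm UV. Urinary clearance and total clearance derived as pharmacokinetic parameters.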

[5] = Ratio of urinary excretion after os administration to ip administration; format: ADME, organism-based, Urine; settings: in vivo
Summary of the method: (§4)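 Fasted male Wistar rats (180–230 g), drug suspended in carboxymethyl cellulose, given orally or ip. Plasma (heparinized) and urine from metabolic cages were sampled at various times. The unchanged drug was measured by HPLC after CHCl3 extraction at pH 6.2 with an internal standard, on a C-18 column with an AcOH/MeOH gradient and UV detection at 245 nm. Interassay and intraassay variability was about 10%.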

[6] = Peak plasma concentration at a dose of 400 mg/kg, oral route in human; format: ADME, organism-based; set-up: dose 400 mg/kg, route oral; settings: read-out: Activity
Summary of the method: (§5)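 Four healthy volunteers of both sexes took oral capsules (100 mg units) at three dose levels. Venous blood drawn into heparinized tubes and plasma obtained by low-speed centrifugation. Urine collected. Unchanged drug in plasma and urine determined by C-18 HPLC after CHCl₃ extraction, with UV detection at 245 nm.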

[7] = Time taken for peak plasma concentration at a dose of 25 mg/kg, os route in rat suspended in carboxymethyl cellulose (CMC); format: ADME, organism-based; set-up: dose 25 mg/kg; settings: po; summary of the method: as §1
[8] = in vivo; settings: heart, po, 50 mg/kg
[9] = Urinary excretion for the compound was evaluated as percent dose excreted at 400 mg/kg oral dosage in human; format: ADME, organism-based; set-up: dose 400 mg/kg, route oral; settings: urine; summary of the method: as §5
[10] = Time taken for peak plasma concentration at a dose of 20 mg/kg, oral route in monkey (Macaca fascicularis) suspended in carboxymethyl cellulose (CMC); format: ADME, organism-based; set-up: dose 20 mg/kg, route oral; settings: cynomolgus monkey
Summary of the method: (§6)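 Four male beagle dogs or two Macaca fascicularis monkeys dosed orally, suspended in carboxymethyl cellulose. Venous blood collected into heparinized tubes and plasma separated by low-speed centrifugation. Urine gathered in metabolic cages. Unchanged drug measured by C-18 HPLC (extraction, UV 245 nm).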

[11] = Half life period was determined for the compound at 200 mg/kg concentration, oral route in human; format: ADME, organism-based; set-up: dose 200 mg/kg, route oral; settings: in vivo; summary of the method: as §5
[12] = Half life period was determined for the compound at 400 mg/kg concentration, oral route in human; format: ADME, organism-based; set-up: dose 400 mg/kg, route oral; settings: in vivo; summary of the method: as §5
[13] = Ratio of tissue (kidney) levels to plasma levels after 1 hr of treatment; format: ADME
Summary of the method: (§7)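 Male Wistar rats received 50 mg/kg po and were killed at 1 and 15 h. Tissue homogenates and plasma extracted with CHCl₃ after adding internal standard and pH 6.2 citrate buffer. Drug quantified by C-18 HPLC with UV at 245 nm. Tissue level divided by plasma level.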

[14] = Urinary excretion for the compound was evaluated as percent dose excreted at 25 mg/kg os dosage; format: ADME, organism-based; set-up: dose 25 mg/kg; settings: urine, po; summary of the method: as §1
[15] = tested on: Rattus norvegicus; assay: Volume of distribution at a dose of 10 mg/kg, intraperitoneal route in rat suspended in carboxymethyl cellulose (CMC); format: ADME, organism-based; set-up: dose 10 mg/kg, route intraperitoneal; settings: in vivo, ip; summary of the method: as §3
[16] = Time taken for peak plasma concentration at a dose of 100 mg/kg, oral route in human; format: ADME, organism-based; set-up: dose 100 mg/kg, route oral; summary of the method: as §5
[17] = Peak plasma concentration at a dose of 50 mg/kg, os route in rat suspended in carboxymethyl cellulose (CMC); format: ADME, organism-based; set-up: dose 50 mg/kg; settings: po, read-out: Activity; summary of the method: as §4
[18] = Urinary excretion for the compound was evaluated as percent dose excreted at 200 mg/kg oral dosage in human; format: ADME, organism-based; set-up: dose 200 mg/kg, route oral; settings: urine; summary of the method: as §5
[19] = Plasma levels determined 1 hr after peroral dose of 50 mg/kg; settings: po
[20] = Half life period was determined for the compound at 100 mg/kg concentration, oral route in human; format: ADME, organism-based; set-up: dose 100 mg/kg, route oral; settings: in vivo; summary of the method: as §5
[21] = Peak plasma concentration at a dose of 200 mg/kg, oral route in human; format: ADME, organism-based; set-up: dose 200 mg/kg, route oral; settings: read-out: Activity; summary of the method: as §5
[22] = in vivo; settings: ip, 25 mg/kg
[23] = Urinary excretion for the compound was evaluated as percent dose excreted at 20 mg/kg oral dosage in dog (beagle);Range is between (8-10).; format: ADME, organism-based, Canis lupus familiaris; set-up: dose 20 mg/kg, route oral; settings: urine; summary of the method: as §6
[24] = Ratio of tissue (heart) levels to plasma levels after 15 hr of treatment; format: ADME; summary of the method: as §7
[25] = in vivo; settings: po, 25 mg/kg
[26] = in vivo; settings: kidney, po, 50 mg/kg
[27] = tested on: Pseudomonas aeruginosa; assay: In vitro antibacterial activity against clinical isolates of Pseudomonas aeruginosa 2437 (gram negative) by agar dilution assay.; format: functional; summary of the method: as §2
[28] = Ratio of tissue (liver) levels to plasma levels after 1 hr of treatment; format: ADME; summary of the method: as §7

CN1CCN(c2c(F)cc3c(=O)c(C(=O)O)cn4c3c2SCC4)CC1 [RUFLOXACIN]
concentration at 1 h [1]: 31000 ng/mL | Cmax [2]: 21000 ng/mL | MIC [3]: 1.56 µg/mL (≈ 4.29 µM) | CL renal [4]: 0.75 mL/min/kg | Ratio [5]: 0.91 | Cmax [6]: 2730 ng/mL | Tmax [7]: 1 h | concentration at 15 h [8]: 5000 ng/mL | dose excreted [9]: 33% | Tmax [10]: 2 h | half-life [11]: 35 h | half-life [12]: 32 h | Kp at 1 h [13]: 6 | dose excreted [14]: 24.5% | Vd [15]: 3 L/kg | Tmax [16]: 4 h | Cmax [17]: 8000 ng/mL | dose excreted [18]: 55% | concentration at 1 h [19]: 10000 ng/mL | half-life [20]: 30 h | Cmax [21]: 1920 ng/mL | half-life [22]: 9.9 h | dose excreted [23]: 8% | Kp at 15 h [24]: 1.7 | half-life [25]: 8.7 h | concentration at 15 h [26]: 8000 ng/mL | MIC [27]: 12.5 µg/mL (≈ 34.4 µM) | Kp at 1 h [28]: 8
